Data: ChEMBL document CHEMBL1125180, “3-Hydroxy-3-methylglutaryl-coenzyme A reductase inhibitors. 8. Side chain ether analogues of lovastatin” (J Med Chem, 1991)

Experiments:
[1] = The relative potency by comparing its IC50 value with that of mevastatin
Procedure, shortened: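 Compounds were tested in salt form for intrinsic inhibition of HMG-CoA reductase. Mevastatin (compactin) was run alongside in the same test and set to a relative potency of 100. Each compound's relative potency was derived by comparing its IC50 with that of mevastatin.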

[2] = biological target: T1, 3-hydroxy-3-methylglutaryl-coenzyme A reductase (Rattus norvegicus, UniProt P51639); experiment: In vitro inhibitory activity against rat liver HMG-CoA reductase enzyme
T1 sequence (P51639 whole entry): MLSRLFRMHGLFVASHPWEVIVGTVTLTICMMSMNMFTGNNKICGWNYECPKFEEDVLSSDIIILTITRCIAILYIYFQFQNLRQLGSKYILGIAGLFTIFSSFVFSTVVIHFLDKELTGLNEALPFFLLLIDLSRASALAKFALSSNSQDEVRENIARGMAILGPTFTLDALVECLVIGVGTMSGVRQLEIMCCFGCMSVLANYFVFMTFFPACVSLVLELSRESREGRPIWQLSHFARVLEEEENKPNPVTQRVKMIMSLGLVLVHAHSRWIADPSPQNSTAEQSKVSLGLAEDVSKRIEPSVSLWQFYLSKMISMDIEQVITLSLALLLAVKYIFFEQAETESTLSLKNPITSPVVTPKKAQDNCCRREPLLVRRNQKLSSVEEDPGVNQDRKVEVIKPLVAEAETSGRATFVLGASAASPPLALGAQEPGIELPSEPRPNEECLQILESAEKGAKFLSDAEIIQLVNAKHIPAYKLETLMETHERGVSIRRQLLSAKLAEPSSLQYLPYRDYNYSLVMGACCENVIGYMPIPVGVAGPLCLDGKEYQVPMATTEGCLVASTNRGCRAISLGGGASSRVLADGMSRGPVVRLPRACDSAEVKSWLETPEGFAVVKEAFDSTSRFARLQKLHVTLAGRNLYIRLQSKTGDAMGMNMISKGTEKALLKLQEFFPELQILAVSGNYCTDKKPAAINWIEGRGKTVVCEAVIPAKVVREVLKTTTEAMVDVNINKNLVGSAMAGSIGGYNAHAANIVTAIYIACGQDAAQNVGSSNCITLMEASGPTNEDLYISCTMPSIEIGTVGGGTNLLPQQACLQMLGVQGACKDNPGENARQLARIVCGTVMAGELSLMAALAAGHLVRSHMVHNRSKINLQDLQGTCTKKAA

C=C(C)CO[C@H]1C[C@@H](C)C=C2C=C[C@H](C)[C@H](CCC3C[C@@H](O)CC(=O)O3)[C@H]21 (some centres not stated)
Relative potency [1]: 1.5
IC50 [2]: 360 nM

C[C@H]1C=C2C=C[C@H](C)[C@H](CCC3C[C@@H](O)CC(=O)O3)[C@H]2[C@@H](OCc2ccc(Cl)cc2)C1 (some centres not stated)
Relative potency [1]: 8.5
IC50 [2]: 170 nM

C[C@H]1C=C2C=C[C@H](C)[C@H](CC[C@@H]3C[C@@H](O)CC(=O)O3)[C@H]2[C@@H](OC(=O)Cc2ccccc2)C1
Relative potency [1]: 29

C=CCO[C@H]1C[C@@H](C)C=C2C=C[C@H](C)[C@H](CCC3C[C@@H](O)CC(=O)O3)[C@H]21 (some centres not stated)
Relative potency [1]: 1.5
IC50 [2]: 370 nM

C[C@H]1C=C2C=C[C@H](C)[C@H](CCC3C[C@@H](O)CC(=O)O3)[C@H]2[C@@H](OCc2ccccc2)C1 (some centres not stated)
Relative potency [1]: 20
IC50 [2]: 27 nM

CO[C@H]1C[C@@H](C)C=C2C=C[C@H](C)[C@H](CCC3C[C@@H](O)CC(=O)O3)[C@H]21 (some centres not stated)
Relative potency [1]: 0.2
IC50 [2]: 2810 nM

C=CCC(=O)O[C@H]1C[C@@H](C)C=C2C=C[C@H](C)[C@H](CCC3C[C@@H](O)CC(=O)O3)[C@H]21 (some centres not stated)
Relative potency [1]: 187
IC50 [2]: 2.9 nM

C[C@H]1C=C2C=C[C@H](C)[C@H](CCC3C[C@@H](O)CC(=O)O3)[C@H]2[C@@H](OCc2ccc(F)cc2)C1 (some centres not stated)
Relative potency [1]: 119
IC50 [2]: 4.7 nM

CC(=O)O[C@H]1C[C@@H](C)C=C2C=C[C@H](C)[C@H](CCC3C[C@@H](O)CC(=O)O3)[C@H]21 (some centres not stated)
Relative potency [1]: 2.1
IC50 [2]: 269 nM
